In brackets after ≈: the same amount, converted by molar mass.
How the values were obtained:
Format in all cases: functional
[1] = test system: Prevotella bivia; test: Antimicrobial activity against Prevotella bivia under anaerobic conditions after 44 hrs by CLSI-M11-47 protocol based agar dilution method
Method in brief: (§1)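 Clinical isolates were stored at −70°C in 20% skim milk and identified phenotypically or by partial 16S rRNA sequencing. Each strain was subcultured twice from frozen stock. Cell paste from 48-h cultures was suspended in brucella broth to a 0.5 McFarland standard. About 10^5 CFU per spot were applied by Steers replicator to agar dilution plates prepared on the day of testing. Plates were incubated 44 h at 37°C in an anaerobic chamber. MIC was taken as the lowest concentration giving complete inhibition or marked reduction of growth versus the drug-free control.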

[2] = test system: Prevotella tannerae; test: Antimicrobial activity against Prevotella tannerae under anaerobic conditions after 44 hrs by CLSI-M11-47 protocol based agar dilution method; details: Alloprevotella tannerae; method in brief: as §1
[3] = test system: Porphyromonas asaccharolytica; test: Antimicrobial activity against Porphyromonas asaccharolyticus under anaerobic conditions after 44 hrs by CLSI-M11-47 protocol based agar dilution method; method in brief: as §1
[4] = test system: Fusobacterium nucleatum; test: Antimicrobial activity against Fusobacterium nucleatum under anaerobic conditions after 44 hrs by CLSI-M11-47 protocol based agar dilution method; method in brief: as §1
[5] = test system: Prevotella melaninogenica; test: Antimicrobial activity against Prevotella melaninogenica under anaerobic conditions after 44 hrs by CLSI-M11-47 protocol based agar dilution method; method in brief: as §1
[6] = test system: Enterocloster clostridioformis; test: Antimicrobial activity against Clostridium clostridioforme under anaerobic conditions after 44 hrs by CLSI-M11-47 protocol based agar dilution method
Method in brief: (§2)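 Reference agar dilution per CLSI M11-A7 with plates made on test day. Clinical isolates were stored at −70°C in 20% skim milk, subcultured twice, and 48-h cell paste was suspended in brucella broth to 0.5 McFarland. About 10^5 CFU/spot was applied with a Steers replicator. Plates were incubated 44 h at 37°C anaerobically. MIC was the lowest concentration giving complete inhibition or marked growth reduction versus the drug-free control.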

[7] = test system: Hoylesella loescheii; test: Antimicrobial activity against Prevotella loescheii under anaerobic conditions after 44 hrs by CLSI-M11-47 protocol based agar dilution method; method in brief: as §1
[8] = test system: Porphyromonas somerae; test: Antimicrobial activity against Porphyromonas somerae under anaerobic conditions after 44 hrs by CLSI-M11-47 protocol based agar dilution method; method in brief: as §1
[9] = test system: Prevotella disiens; test: Antimicrobial activity against Prevotella disiens under anaerobic conditions after 44 hrs by CLSI-M11-47 protocol based agar dilution method; method in brief: as §1
[10] = test system: Prevotella bergensis; test: Antimicrobial activity against Prevotella bergensis under anaerobic conditions after 44 hrs by CLSI-M11-47 protocol based agar dilution method; details: Hallella bergensis; method in brief: as §1
[11] = test system: Phocaeicola vulgatus; test: Antimicrobial activity against Bacteroides vulgatus under anaerobic conditions after 44 hrs by CLSI-M11-47 protocol based agar dilution method; method in brief: as §2
[12] = test system: Gemella sanguinis; test: Antimicrobial activity against Gemella sanguinis under anaerobic conditions after 44 hrs by CLSI-M11-47 protocol based agar dilution method; method in brief: as §1
[13] = test system: Atopobium parvulum; test: Antimicrobial activity against Atopobium parvulum under anaerobic conditions after 44 hrs by CLSI-M11-47 protocol based agar dilution method; details: Lancefieldella parvula; method in brief: as §2
[14] = test system: Finegoldia magna; test: Antimicrobial activity against Finegoldia magna under anaerobic conditions after 44 hrs by CLSI-M11-47 protocol based agar dilution method; method in brief: as §2
[15] = test system: Peptoniphilus harei; test: Antimicrobial activity against Peptoniphilus harei under anaerobic conditions after 44 hrs by CLSI-M11-47 protocol based agar dilution method; method in brief: as §1
[16] = test system: Clostridium tertium; test: Antimicrobial activity against Clostridium tertium under anaerobic conditions after 44 hrs by CLSI-M11-47 protocol based agar dilution method; method in brief: as §2
[17] = test system: Solobacterium moorei; test: Antimicrobial activity against Solobacterium moorei under anaerobic conditions after 44 hrs by CLSI-M11-47 protocol based agar dilution method; method in brief: as §1
[18] = test system: Clostridium aldenense; test: Antimicrobial activity against Clostridium aldenense under anaerobic conditions after 44 hrs by CLSI-M11-47 protocol based agar dilution method; details: Enterocloster aldenensis; method in brief: as §2
[19] = test system: Anaerococcus vaginalis; test: Antimicrobial activity against Anaerococcus vaginalis under anaerobic conditions after 44 hrs by CLSI-M11-47 protocol based agar dilution method; method in brief: as §2
[20] = test system: Clostridium baratii; test: Antimicrobial activity against Clostridium baratii under anaerobic conditions after 44 hrs by CLSI-M11-47 protocol based agar dilution method
[21] = test system: Prevotella corporis; test: Antimicrobial activity against Prevotella corporis under anaerobic conditions after 44 hrs by CLSI-M11-47 protocol based agar dilution method; method in brief: as §1
[22] = test system: Clostridium perfringens; test: Antimicrobial activity against Clostridium perfringens under anaerobic conditions after 44 hrs by CLSI-M11-47 protocol based agar dilution method
[23] = test system: Eubacterium contortum; test: Antimicrobial activity against Eubacterium contortum under anaerobic conditions after 44 hrs by CLSI-M11-47 protocol based agar dilution method; details: Faecalicatena contorta; method in brief: as §2
[24] = test system: Eubacterium limosum; test: Antimicrobial activity against Eubacterium limosum under anaerobic conditions after 44 hrs by CLSI-M11-47 protocol based agar dilution method; method in brief: as §2
[25] = test system: Clostridium hathewayi; test: Antimicrobial activity against Clostridium hathewayi under anaerobic conditions after 44 hrs by CLSI-M11-47 protocol based agar dilution method; details: Hungatella hathewayi; method in brief: as §2
[26] = test system: Prevotella denticola; test: Antimicrobial activity against Prevotella denticola under anaerobic conditions after 44 hrs by CLSI-M11-47 protocol based agar dilution method; method in brief: as §1
[27] = test system: Parabacteroides merdae; test: Antimicrobial activity against Bacteroides merdae under anaerobic conditions after 44 hrs by CLSI-M11-47 protocol based agar dilution method; method in brief: as §2
[28] = test system: Clostridium citroniae; test: Antimicrobial activity against Clostridium citroniae under anaerobic conditions after 44 hrs by CLSI-M11-47 protocol based agar dilution method; details: Enterocloster citroniae; method in brief: as §2
[29] = test system: Clostridium glycolicum; test: Antimicrobial activity against Clostridium glycolicum under anaerobic conditions after 44 hrs by CLSI-M11-47 protocol based agar dilution method; details: Terrisporobacter glycolicus; method in brief: as §2
[30] = test system: [Clostridium] innocuum; test: Antimicrobial activity against Clostridium […] under anaerobic conditions after 44 hrs by CLSI-M11-47 protocol based agar dilution method; method in brief: as §2
[31] = test system: Fusobacterium necrophorum; test: Antimicrobial activity against Fusobacterium necrophorum under anaerobic conditions after 44 hrs by CLSI-M11-47 protocol based agar dilution method; method in brief: as §2
[32] = test system: Clostridium cadaveris; test: Antimicrobial activity against Clostridium cadaveris under anaerobic conditions after 44 hrs by CLSI-M11-47 protocol based agar dilution method; method in brief: as §2

With `CO/N=C(\C(=O)N[C@@H]1C(=O)N2C(C(=O)O)=C(CSc3nc(=O)c(O)nn3C)CS[C@H]12)c1csc(N)n1` [CEFTRIAXONE] the MIC50 [1] was 2 µg/mL (≈ 3.61 µM), the MIC90 [1] was > 64 µg/mL and the MIC50 [2] was 1 µg/mL (≈ 1.8 µM). It also gave an MIC90 [2] of 8 µg/mL (≈ 14.4 µM), an MIC50 [3] of 0.06 µg/mL (≈ 0.108 µM) and an MIC90 [3] of 0.06 µg/mL (≈ 0.108 µM). For the same compound, the MIC50 [4] was 0.125 µg/mL (≈ 0.225 µM), the MIC90 [4] was 0.5 µg/mL (≈ 0.902 µM) and the MIC50 [5] was 2 µg/mL (≈ 3.61 µM). The MIC90 [5] was 32 µg/mL (≈ 57.7 µM), the MIC50 [6] was 4 µg/mL (≈ 7.21 µM) and the MIC90 [6] was 32 µg/mL (≈ 57.7 µM). It also gave an MIC50 [7] of 1 µg/mL (≈ 1.8 µM), an MIC90 [7] of 8 µg/mL (≈ 14.4 µM) and an MIC50 [8] of 0.015 µg/mL (≈ 0.027 µM). It also gave an MIC90 [8] of 64 µg/mL (≈ 115 µM), an MIC50 [9] of 1 µg/mL (≈ 1.8 µM) and an MIC90 [9] of 8 µg/mL (≈ 14.4 µM). The MIC50 [10] was 1 µg/mL (≈ 1.8 µM), the MIC90 [10] was 8 µg/mL (≈ 14.4 µM) and the MIC50 [11] was > 64 µg/mL. For the same compound, the MIC90 [11] was > 64 µg/mL, the MIC50 [12] was 0.25 µg/mL (≈ 0.451 µM) and the MIC90 [12] was 16 µg/mL (≈ 28.9 µM). It also gave an MIC50 [13] of 0.5 µg/mL (≈ 0.902 µM), an MIC90 [13] of 2 µg/mL (≈ 3.61 µM) and an MIC50 [14] of 4 µg/mL (≈ 7.21 µM). For the same compound, the MIC90 [14] was 8 µg/mL (≈ 14.4 µM), the MIC50 [15] was 0.25 µg/mL (≈ 0.451 µM) and the MIC90 [15] was 16 µg/mL (≈ 28.9 µM). It also gave an MIC50 [16] of 2 µg/mL (≈ 3.61 µM), an MIC90 [16] of 64 µg/mL (≈ 115 µM) and an MIC50 [17] of 0.5 µg/mL (≈ 0.902 µM). It also gave an MIC90 [17] of 2 µg/mL (≈ 3.61 µM), an MIC50 [18] of 4 µg/mL (≈ 7.21 µM) and an MIC90 [18] of 32 µg/mL (≈ 57.7 µM). The MIC50 [19] was 0.25 µg/mL (≈ 0.451 µM), the MIC90 [19] was 16 µg/mL (≈ 28.9 µM) and the MIC50 [20] was 2 µg/mL (≈ 3.61 µM). It also gave an MIC90 [20] of 64 µg/mL (≈ 115 µM), an MIC50 [21] of 1 µg/mL (≈ 1.8 µM) and an MIC90 [21] of 8 µg/mL (≈ 14.4 µM). It also gave an MIC50 [22] of 0.5 µg/mL (≈ 0.902 µM), an MIC90 [22] of 2 µg/mL (≈ 3.61 µM) and an MIC50 [23] of 0.5 µg/mL (≈ 0.902 µM). For the same compound, the MIC90 [23] was 2 µg/mL (≈ 3.61 µM), the MIC50 [24] was 0.5 µg/mL (≈ 0.902 µM) and the MIC90 [24] was 2 µg/mL (≈ 3.61 µM). It also gave an MIC50 [25] of 4 µg/mL (≈ 7.21 µM), an MIC90 [25] of 32 µg/mL (≈ 57.7 µM) and an MIC50 [26] of 1 µg/mL (≈ 1.8 µM). For the same compound, the MIC90 [26] was 8 µg/mL (≈ 14.4 µM), the MIC50 [27] was > 64 µg/mL and the MIC90 [27] was > 64 µg/mL. It also gave an MIC50 [28] of 4 µg/mL (≈ 7.21 µM), an MIC90 [28] of 32 µg/mL (≈ 57.7 µM) and an MIC50 [29] of 2 µg/mL (≈ 3.61 µM). The MIC90 [29] was 64 µg/mL (≈ 115 µM), the MIC50 [30] was 8 µg/mL (≈ 14.4 µM) and the MIC90 [30] was 16 µg/mL (≈ 28.9 µM). For the same compound, the MIC50 [31] was 0.015 µg/mL (≈ 0.027 µM), the MIC90 [31] was 0.03 µg/mL (≈ 0.0541 µM) and the MIC50 [32] was 2 µg/mL (≈ 3.61 µM). The MIC90 [32] was 64 µg/mL (≈ 115 µM).

From ChEMBL document CHEMBL1255409, “In vitro activity of ceftaroline against 623 diverse strains of anaerobic bacteria” (2010)
